PvdQ inh – blocks Pseudomonas aeruginosa PvdQ acylase activity. 340,000 compounds, 0.063% hits. AID 488965. inhibition, % at 10 µM. purified PvdQ acylase, fluorescence plate reader; in the data active = inhibition above about 30%, passing the limit was not always enough; inconclusive = no clear call, values can overlap the other calls;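 note: 0% = vehicle neutral wells and 100% = reference inhibitor wells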
CaV13 FRET inh – Primary screen for inhibitors of IQ motif and Ca2+-dependent inactivation inhibitor domain binding in CACNA1D, Förster resonance energy transfer in living cells, … | HEK cells, CFP/YFP FRET ICDI-IQ, plate reader, 10 min; percent FRET-ratio fall versus neutral wells | inhibition, % at 12.3 µM | 340,000 compounds, 0.098% hits | AID 743397;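 active = mean replicate inhibition of at least 30% and at least 1% of replicates passing that level; inconclusive = only one of the two criteria is met; inactive = neither criterion is met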;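 note: 0% = median of the neutral control wells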
N-glyco inh – blocks N-linked glycosylation in D54 reporter cells; D54 ERlucT glycosylation luciferase reporter, 24 h; percent of 100 nM tunicamycin response; reporter increase, % at 12.5 µM; 360,000 compounds, 0.23% hits; AID 588692;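 active = mean luciferase reporter signal, scaled so untreated is 0 and the glycosylation-blocking control 100, at or above a set limit in every replicate; inconclusive = mean reaches the limit but not every replicate does; inactive = mean below the limit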;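 note: luciferase carries N-glycosylation sites so blocking glycosylation raises the light; 0% = median of neutral control wells and 100% = median of 100 nM tunicamycin wells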
HSF1 activator – increases HSF-1 driven luciferase reporter signal; activation, % at 9 µM; AID 504408; 300,000 compounds, 1.7% hits; NIH3T3-HGL HSF-1 luciferase reporter, MG132, 8 h; 100% = twice DMSO control signal;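 active = mean replicate activation of at least 50% with a set share of replicates each reaching 50%; inconclusive = only one of those two conditions met; inactive = mean below 50% and too few replicates reaching it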;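 note: 0% = median of the neutral control wells and 100% = twice that signal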
T cruzi repl – blocks replication of Trypanosoma cruzi; T. cruzi beta-gal in NIH3T3, luminescence, 90 h; inhibition, % (test concentration not listed); 300,000 compounds, 1.4% hits; AID 1885;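 active = mean inhibition across valid replicates above about 55%, limit read from the data; inconclusive = mean below that limit but half or more replicates reach it; inactive = mean below it, under half of replicates reach it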;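 note: signal also drops with host cell toxicity which is not excluded here; 0% = plate median of DMSO wells and 100% = zero luminescence signal; higher percent means less beta-gal luminescence so fewer parasites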
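System: mouse NIH/3T3 fibroblasts infected with β-gal-expressing T. cruzi Tulahuen C4 / Input: NIH/3T3 cells, 5,000 per well / Buffer or medium: Low-serum DMEM with 2% FBS / Probe or stimulus: 5000 reporter trypomastigotes per well / Schedule: ≥90 h infection period, 3 h prior cell attachment / Measured by: GalScreen luminescence, 60 min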
PfHsp90 yeast 2 – reduces growth (ATP signal) of yeast expressing P. falciparum Hsp90. S. cerevisiae expressing PfHsp90, BacTiter-Glo ATP, 48 h; yeast lacking PDR1 and PDR3 efflux regulators. inhibition, % at 9.4 µM. 310,000 compounds, 0.32% hits. AID 504621;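 active = every replicate shows inhibition above about 80%, whatever the replicate mean, limit read from the data; inconclusive = mean inhibition reaches the set limit but some replicate falls short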;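 note: 0% = DMSO neutral controls and 100% = 20 µM radicicol positive controls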
Active calls of the source: *; ? = inconclusive; nt = no result given. Rows were chosen to be rich in hits. Some 3% of all compounds tested hit in one or more screens of this group.

SMILES	PvdQ inh	CaV13 FRET inh	N-glyco inh	HSF1 activator	T cruzi repl	PfHsp90 yeast 2
COC(=O)c1sc(NC(=O)c2ccc([N+](=O)[O-])o2)c(C#N)c1C	8	-2	3	10	57*	-7
Cc1cc(Cl)ccc1C(=O)C1CCCN(C(=O)c2cnsn2)C1 (centres undefined)	-11	-4	0	51*	2	3
NC(CSC(c1ccccc1)(c1ccccc1)c1ccc2c(c1)OCO2)C(=O)O (centres undefined)	nt	-6	1	nt	nt	nt
O=c1[nH]c(N/N=C/c2cc3c(cc2[N+](=O)[O-])OCO3)nc2ccccc12	-10	-5	3	9	0	1
Brc1ccc(OCc2cn3ccccc3n2)cc1	0	2	-10	83*	-10	nt
COC(=O)N1C[C@H](OCCCOCc2ccccc2)[C@H]2C[C@@H]1c1ccccc1O2	nt	-4	nt	nt	nt	nt
CCOCCCNC1=C(Cl)C(=O)c2ccccc2C1=O	-12	-4	9	21	-6	107*
O=C(NC1CCCCCC1)c1cc2ccccc2oc1=O	-8	-6	-12	-34	-9	-24
Cc1[nH]n(-c2ccccc2)c(=O)c1/C=N/O	-28	-9	2	nt	-7	-1
Cc1ccc(C(=O)Cn2nnc(-c3ccccc3-n3cnnn3)n2)cc1	-8	-10	0	73*	-10	5
CSc1ccc(Cl)c(C(=O)OCC(=O)N(C)CCC#N)c1	-4	5	0	59*	-11	1
COc1cc(C2C3=C(CC(C)(C)CC3=O)N(C)C3=C2C(=O)CC(C)(C)C3)cc(Br)c1O	-6	35*	-1	-51	-5	-17
COc1ccc(OCc2cc(C(=O)N(C)CC3CCCCO3)no2)c(Cl)c1 (centres undefined)	-8	-5	0	36	2	0
O=C(/C=C/c1ccco1)Nc1nnc(-c2ccco2)s1	-2	-4	35*	6	-10	-19
CCOc1ccccc1/C=N/NC(=O)c1c(C)nc2ccc(Br)cn12	-7	-19	0	-7	-10	-6
O=C1c2[nH]c3ccccc3c2CC1N1C(=O)c2ccccc2C1=O (centres undefined)	nt	-4	0	nt	nt	nt
Cc1ccc(-n2c(C)cc3c2CC(C)(C)CC3=O)cc1C	-2	-6	0	14	-9	0
CNC(=O)c1cccc(NC(=O)c2ccccc2OCc2ccccc2)c1	-6	-7	27*	-2	4	-12
CCc1ccc(OCC(=O)N2CCc3ccccc32)cc1	0	-3	-2	65*	17	6
COc1cc(/C=C/C(=O)N2C(=O)c3cccc(N)c3C2=O)cc(OC)c1OC	-7	-27	14	130*	-6	-6
CC(C)(C)C1CCC(OCC(O)CN2CCN(Cc3ccccc3)CC2)CC1 (centres undefined)	5	5	-2	2	57*	9
Cc1cc(C)c2sc(N(CCCN(C)C)C(=O)c3ccc(S(=O)(=O)N(C)C4CCCCC4)cc3)nc2c1	-7	-7	-7	2	55*	15
CC1CN(C(=O)c2cc(-c3ccncc3)nc3ccccc23)CC(C)O1 (centres undefined)	-3	-6	45*	nt	nt	-4
C=CCN=C1NC(c2ccc(F)cc2)C(C(=O)OC)=C(C)N1C (centres undefined)	nt	-5	nt	nt	nt	nt
Cc1ccc(Cn2nc(C)c(NC(=O)CSc3nc4c(c(C(F)(F)F)n3)CCc3ccccc3-4)c2C)cc1	-15	-4	-11	49	21	-8
SMILES	PvdQ inh	CaV13 FRET inh	N-glyco inh	HSF1 activator	T cruzi repl	PfHsp90 yeast 2
c1ccc(CNc2nc(-c3cccnc3)nc3ccccc23)cc1	26	-16	2	9	45	-1
O=c1[nH][nH]c2c1[C@H](c1ccc(F)cc1)O[C@H](CCc1ccccc1)C2	nt	-6	nt	nt	nt	nt
CCN(CC)S(=O)(=O)c1ccc(NN=C2CCN(C)CC2)c([N+](=O)[O-])c1	-7	2	7	30	58*	-9
O=C(CSc1ccc(F)cc1)Nc1ccccc1Br	-1	nt	-2	35	-9	8
CC1(C(=O)c2ccccc2)C2c3c(ccc4ccccc34)OC(=O)C21C(=O)N1CCOCC1 (centres undefined)	-4	nt	2	16	-7	105*
CC(C)(C)OC(=O)N[C@@H]1C=CC(=O)C1	nt	-8	nt	nt	nt	nt
CC(OC(=O)c1ccc([N+](=O)[O-])s1)C(=O)NC1CCCCC1C (centres undefined)	6	-3	-1	nt	nt	nt
Cc1cccc(-c2nc(Nc3ccc(N4CCOCC4)cc3)c3ccccc3n2)c1	-19	-19	-13	18	56*	12
O=C(Nc1nc2ccc(Cl)cc2s1)C1CC1	-4	-5	-2	40	66*	-18
CCC(=O)Nc1cccc(NC(=S)NC(=O)c2ccccc2Cl)c1	-11	-7	-2	6	-14	-8
Cc1ccc(C)c(Nc2c([N+](=O)[O-])cc(C(=O)N3CC(=O)Nc4ccccc43)cc2[N+](=O)[O-])c1	-9	-4	0	19	66*	5
COC(=O)CNC(c1ccccc1)c1cc(Br)ccc1NC(=O)CCN1CCOCC1 (centres undefined)	-26	-6	20	48	68*	-53
CCN(CC)S(=O)(=O)c1cc([N+](=O)[O-])ccc1NNC(=O)Nc1ccc(Cl)c(Cl)c1	-16	-4	-10	-38	60*	45
CCCc1cc(-c2nc(N)ncc2-c2ccc3c(c2)OCCCO3)c(O)cc1OC	-6	-5	-3	21	58*	-67
COc1ccc2oc(-c3ccc(C)c(NC(=O)c4ccc(N5CCOCC5)c([N+](=O)[O-])c4)c3)nc2c1	-1	-4	-2	81*	15	-10
O=C(CN1CCN(C(=O)C2CCN(C(=O)/C=C/c3ccccc3)CC2)CC1)Nc1ccc(F)cc1	-1	-6	2	nt	nt	-11
C[C@H](CO)N1C[C@H](C)[C@@H](CN(C)Cc2ccccc2)Oc2ccc(NC(=O)CCCCCC(=O)Nc3ccccc3N)cc2C1=O	-13	-8	29*	nt	nt	11
CCOc1ccc2nc(COC(=O)c3cccc([N+](=O)[O-])c3)c(C(C)=O)[n+]([O-])c2c1	nt	-5	2	69*	-15	nt

From PubChem
